# According to ChEMBL document CHEMBL3627690, “Scaffold-Hopping and Structure-Based Discovery of Potent, Selective, And Brain Penetrant N-(1H-Pyrazol-3-yl)pyridin-2-amine Inhibitors of Dual Leucine Zipper Kinase (DLK, MAP3K12)” (J Med Chem, 2015):
# Active and inactive are the calls of the source. The rule behind the calls is not given here.
# How the values were obtained:
# [1] = molecular target: Tyrosine-protein kinase SYK (Homo sapiens) (UniProt P43405); assay: Inhibition of Syk (unknown origin) at 1 uM by FRET method
# How it was run: (§1)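 Single-point screen at 1 uM against a panel of 58 representative kinases. Readout was labeled-peptide phosphorylation by FRET (Z′-LYTE), using the vendor's protocols.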
# [2] = molecular target: T1, Proto-oncogene tyrosine-protein kinase Src (Homo sapiens, UniProt P12931); details: 1 uM
# [3] = molecular target: Mitogen-activated protein kinase kinase kinase 8 (Homo sapiens) (UniProt P41279); assay: Inhibition of Cot (unknown origin) at 1 uM by FRET method
# How it was run: (§2)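 SelectScreen panel of 58 kinases, each tested at a single 1 µM compound concentration. Read-out was Z′-LYTE FRET of labeled peptide phosphorylation, run by the vendor's protocols, reported as percent inhibition.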
# [4] = molecular target: cAMP-dependent protein kinase (PKA) (Homo sapiens) (UniProt P22694+P17612+P22612); assay: Inhibition of PKA (unknown origin) at 1 uM by FRET method; format: protein assay; how it was run: as §1
# [5] = molecular target: Mast/stem cell growth factor receptor Kit (Homo sapiens, UniProt P10721); assay: Inhibition of Kit (unknown origin) by FRET method
# [6] = molecular target: Activin receptor type-1B (Homo sapiens) (UniProt P36896); assay: Inhibition of ACVR1B (unknown origin) at 1 uM by FRET method; how it was run: as §2
# [7] = molecular target: Glycogen synthase kinase-3 beta (Homo sapiens, UniProt P49841); assay: Inhibition of GSK3beta (unknown origin) by FRET method
# [8] = molecular target: c-Jun N-terminal kinase, JNK (Homo sapiens) (UniProt P45983+P53779+P45984); assay: Inhibition of Myc CA-JNK (unknown origin) transfected in HEK293 cells assessed as reduction of phosphorylation of c-Jun at 10 uM incubated for 5 hrs measured by Western blot analysis; format: cell-based
# How it was run: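 HEK293 cells were transfected with constitutively active JNK 24 h before compound treatment. Cells were then exposed to compound for 5 h.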
# [9] = molecular target: Serine/threonine-protein kinase MARK2 (Homo sapiens) (UniProt Q7KZI7); assay: Inhibition of MARK2 (unknown origin) at 1 uM by FRET method; how it was run: as §2
# [10] = molecular target: Dual specificity tyrosine-phosphorylation-regulated kinase 3 (Homo sapiens) (UniProt O43781); assay: Inhibition of DYRK3 (unknown origin) at 1 uM by FRET method; how it was run: as §2
# [11] = molecular target: Serine/threonine-protein kinase mTOR (Homo sapiens) (UniProt P42345); assay: Inhibition of mTOR (unknown origin) at 1 uM by FRET method; how it was run: as §1
# [12] = molecular target: Platelet-derived growth factor receptor beta (Homo sapiens) (UniProt P09619); assay: Inhibition of PDGFRbeta (unknown origin) at 1 uM by FRET method; how it was run: as §1
# [13] = molecular target: T1, Proto-oncogene tyrosine-protein kinase Src; assay: Inhibition of Src (unknown origin) by FRET method
# How it was run: (§3)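 Biochemical IC50 determination from a 10-point dose-response in an enzymatic Z′-LYTE assay. Labeled-peptide phosphorylation was read by FRET under the vendor's protocols.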
# [14] = molecular target: Macrophage colony-stimulating factor 1 receptor (Homo sapiens, UniProt P07333); assay: Inhibition of CSF1R (unknown origin) at 1 uM by FRET method; how it was run: as §2
# [15] = molecular target: Mitogen-activated protein kinase kinase kinase 10 (Homo sapiens, UniProt Q02779); assay: Inhibition of MLK2 (unknown origin) by FRET method; how it was run: as §3
# [16] = molecular target: Phosphorylase b kinase gamma catalytic chain, liver/testis isoform (Homo sapiens) (UniProt P15735); assay: Inhibition of PhKgamma2 (unknown origin) at 1 uM by FRET method; how it was run: as §1
# [17] = molecular target: Hepatocyte growth factor receptor (Homo sapiens) (UniProt P08581); assay: Inhibition of Met (unknown origin) at 1 uM by FRET method; how it was run: as §1
# [18] = Cmax in mouse at 50 mg/kg, po; format: ADME, organism-based; parameters: dose 50 mg/kg, route oral; details: in vivo
# How it was run: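 C57/Bl6 mice were given a single 50 mg/kg oral dose as an MCT suspension. Plasma was sampled over 0–6 h for Cmax, Tmax and AUC0–6h.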
# Mus musculus = assay: Reduction of p-c-Jun level in retina of optic nerve crush injury mouse model at 75 mg/kg, po administered 30 mins prior to nerve crush injury measured at 6 hrs by MSD ELISA; format: functional, organism-based
# How it was run: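 C57/Bl6 mice were dosed orally with a methylcellulose suspension or vehicle 30 min before optic nerve crush. Retinal p-c-Jun was measured 6 h after injury by MSD ELISA. Values are expressed relative to uncrushed vehicle controls as mean ± SEM with individual animals.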
# [19] = molecular target: Dual specificity mitogen-activated protein kinase kinase 4 (Homo sapiens, UniProt P45985); assay: Inhibition of MKK4 (unknown origin) using KFMMTPpYVVTR substrate incubated for 1 hr measured by MpTPpYV probe-based fluorescence polarization assay
# How it was run: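 MKK4 at 30 nM was incubated with 100 µM KFMMTPpYVVTR peptide, 5 µM ATP and 3.3 nM fluorescent MpTPpYV probe. Buffer was 50 mM HEPES pH 7.5 with 5 mM MgCl2 and 10 mM DTT. Reaction ran 1 h at 23 °C, was stopped with EDTA plus anti-phospho-JNK antibody, and read by FP (ex 633/em 670 nm). Activity was normalized to the positive control.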
# [20] = molecular target: Tyrosine-protein kinase BTK (Homo sapiens) (UniProt Q06187); assay: Inhibition of BTK (unknown origin) at 1 uM by FRET method; how it was run: as §2
# [21] = Plasma clearance in […] rat at 0.4 or 1 mg/kg, iv and 1 or 5 mg/kg, po; format: ADME, organism-based
# How it was run: (§4)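 Rat PK: iv dosing at 0.4 or 1 mg/kg as a 60% PEG solution, po dosing at 1 or 5 mg/kg as an aqueous suspension with 1% methylcellulose.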
# [22] = Volume of distribution at steady state in […] rat at 0.4 or 1 mg/kg, iv and 1 or 5 mg/kg, po; format: ADME, organism-based; details: in vivo, read-out: Vdss; how it was run: as §4
# [23] = molecular target: Mitogen-activated protein kinase 8 (Homo sapiens, UniProt P45983); assay: Inhibition of JNK1alpha1(unknown origin) at 1 uM by FRET method; how it was run: as §2
# [24] = molecular target: Protein kinase C beta type (Homo sapiens) (UniProt P05771); assay: Inhibition of PKCbeta1 (unknown origin) at 1 uM by FRET method; how it was run: as §1
# [25] = molecular target: Serine/threonine-protein kinase PLK1 (Homo sapiens) (UniProt P53350); assay: Inhibition of PLK1 (unknown origin) at 1 uM by FRET method; how it was run: as §1
# [26] = molecular target: Insulin-like growth factor 1 receptor (Homo sapiens) (UniProt P08069); assay: Inhibition of IGF1R (unknown origin) at 1 uM by FRET method; how it was run: as §2
# [27] = molecular target: Receptor tyrosine-protein kinase erbB-2 (Homo sapiens) (UniProt P04626); assay: Inhibition of ErbB2 (unknown origin) at 1 uM by FRET method; how it was run: as §2
# [28] = molecular target: Mitogen-activated protein kinase kinase kinase 11 (Homo sapiens, UniProt Q16584); assay: Inhibition of MLK3 (unknown origin) at 1 uM by FRET method; how it was run: as §1
# T1 sequence (P12931 2-536 limits assumed): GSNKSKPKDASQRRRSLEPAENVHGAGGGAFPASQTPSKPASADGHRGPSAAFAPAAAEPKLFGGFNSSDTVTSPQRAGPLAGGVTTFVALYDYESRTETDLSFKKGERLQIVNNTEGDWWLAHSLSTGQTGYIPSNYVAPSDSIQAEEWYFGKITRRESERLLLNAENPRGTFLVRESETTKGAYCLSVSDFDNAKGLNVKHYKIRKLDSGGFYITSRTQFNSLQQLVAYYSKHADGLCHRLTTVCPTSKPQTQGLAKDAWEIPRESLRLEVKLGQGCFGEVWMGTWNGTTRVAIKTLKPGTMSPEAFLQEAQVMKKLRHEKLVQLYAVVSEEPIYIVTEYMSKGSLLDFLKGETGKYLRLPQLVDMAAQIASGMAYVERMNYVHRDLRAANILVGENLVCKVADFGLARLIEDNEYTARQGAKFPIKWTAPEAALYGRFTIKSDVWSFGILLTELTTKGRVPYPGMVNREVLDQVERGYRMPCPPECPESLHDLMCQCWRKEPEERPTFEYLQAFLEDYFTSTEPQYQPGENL
# Chain of Serine/threonine-protein kinase PLK1 (Homo sapiens) (P53350 whole entry): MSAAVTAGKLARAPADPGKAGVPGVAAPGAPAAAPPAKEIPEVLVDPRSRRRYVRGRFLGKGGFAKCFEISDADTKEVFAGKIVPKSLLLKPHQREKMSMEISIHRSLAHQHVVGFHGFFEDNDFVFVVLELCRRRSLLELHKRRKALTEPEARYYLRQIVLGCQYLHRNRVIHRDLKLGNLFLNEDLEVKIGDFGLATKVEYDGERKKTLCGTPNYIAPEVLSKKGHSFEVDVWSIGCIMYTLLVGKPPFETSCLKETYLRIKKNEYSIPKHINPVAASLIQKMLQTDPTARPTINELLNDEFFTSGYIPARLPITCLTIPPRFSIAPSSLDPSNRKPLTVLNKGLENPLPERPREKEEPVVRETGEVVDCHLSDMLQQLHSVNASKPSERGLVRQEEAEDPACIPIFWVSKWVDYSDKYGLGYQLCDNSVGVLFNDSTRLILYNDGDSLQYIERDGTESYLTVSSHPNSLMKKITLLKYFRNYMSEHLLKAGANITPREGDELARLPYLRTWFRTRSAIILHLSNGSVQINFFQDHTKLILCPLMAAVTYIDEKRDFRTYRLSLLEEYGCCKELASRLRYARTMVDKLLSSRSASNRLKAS
# Chain of Dual specificity mitogen-activated protein kinase kinase 4 (P45985 whole entry): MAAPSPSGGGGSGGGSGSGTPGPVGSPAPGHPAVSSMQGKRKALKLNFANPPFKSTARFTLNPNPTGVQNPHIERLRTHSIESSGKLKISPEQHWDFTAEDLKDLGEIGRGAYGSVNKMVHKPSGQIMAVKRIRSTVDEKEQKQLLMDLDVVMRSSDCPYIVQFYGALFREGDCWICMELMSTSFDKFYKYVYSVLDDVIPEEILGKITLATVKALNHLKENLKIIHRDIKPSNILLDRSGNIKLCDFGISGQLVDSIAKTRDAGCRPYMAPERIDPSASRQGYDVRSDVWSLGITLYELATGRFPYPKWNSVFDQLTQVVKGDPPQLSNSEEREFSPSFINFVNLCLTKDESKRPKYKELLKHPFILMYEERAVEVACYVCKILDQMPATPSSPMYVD
# Chain of Hepatocyte growth factor receptor (Homo sapiens) (P08581 whole entry): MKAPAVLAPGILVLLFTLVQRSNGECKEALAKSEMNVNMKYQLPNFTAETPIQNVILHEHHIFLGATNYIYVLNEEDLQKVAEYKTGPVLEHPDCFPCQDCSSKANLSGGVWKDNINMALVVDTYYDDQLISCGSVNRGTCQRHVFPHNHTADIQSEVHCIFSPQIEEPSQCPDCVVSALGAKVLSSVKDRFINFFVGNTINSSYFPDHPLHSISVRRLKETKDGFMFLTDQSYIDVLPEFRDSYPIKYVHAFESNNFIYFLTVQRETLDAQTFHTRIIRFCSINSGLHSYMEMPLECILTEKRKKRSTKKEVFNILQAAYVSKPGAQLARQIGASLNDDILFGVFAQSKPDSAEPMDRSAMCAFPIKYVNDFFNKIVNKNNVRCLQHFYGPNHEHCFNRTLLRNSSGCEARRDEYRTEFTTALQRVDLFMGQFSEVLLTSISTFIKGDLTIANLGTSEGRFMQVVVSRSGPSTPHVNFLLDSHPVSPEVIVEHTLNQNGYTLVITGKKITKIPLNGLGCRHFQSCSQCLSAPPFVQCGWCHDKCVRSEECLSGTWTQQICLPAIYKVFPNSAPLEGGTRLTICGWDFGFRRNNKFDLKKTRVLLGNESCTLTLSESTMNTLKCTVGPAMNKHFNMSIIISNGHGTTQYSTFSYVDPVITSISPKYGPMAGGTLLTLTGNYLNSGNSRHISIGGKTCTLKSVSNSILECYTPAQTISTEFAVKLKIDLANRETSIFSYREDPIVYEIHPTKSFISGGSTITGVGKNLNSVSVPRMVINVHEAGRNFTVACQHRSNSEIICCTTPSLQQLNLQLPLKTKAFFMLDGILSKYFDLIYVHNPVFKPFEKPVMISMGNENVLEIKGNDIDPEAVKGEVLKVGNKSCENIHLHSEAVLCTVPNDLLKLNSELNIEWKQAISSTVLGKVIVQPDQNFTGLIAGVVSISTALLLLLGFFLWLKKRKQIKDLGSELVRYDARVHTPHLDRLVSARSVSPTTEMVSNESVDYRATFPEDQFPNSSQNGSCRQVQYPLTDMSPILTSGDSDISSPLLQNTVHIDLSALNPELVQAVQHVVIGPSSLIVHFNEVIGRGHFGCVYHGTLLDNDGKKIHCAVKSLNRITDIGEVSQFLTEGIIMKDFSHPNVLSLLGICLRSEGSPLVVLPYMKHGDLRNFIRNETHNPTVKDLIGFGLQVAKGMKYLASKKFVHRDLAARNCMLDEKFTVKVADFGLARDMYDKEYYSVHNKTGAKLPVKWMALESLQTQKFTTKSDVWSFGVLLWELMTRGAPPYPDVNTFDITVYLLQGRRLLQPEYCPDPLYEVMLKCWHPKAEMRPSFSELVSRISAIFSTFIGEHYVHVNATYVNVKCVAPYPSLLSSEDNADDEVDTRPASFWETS
# Chain of Mitogen-activated protein kinase kinase kinase 10 (Q02779 whole entry, canonical isoform): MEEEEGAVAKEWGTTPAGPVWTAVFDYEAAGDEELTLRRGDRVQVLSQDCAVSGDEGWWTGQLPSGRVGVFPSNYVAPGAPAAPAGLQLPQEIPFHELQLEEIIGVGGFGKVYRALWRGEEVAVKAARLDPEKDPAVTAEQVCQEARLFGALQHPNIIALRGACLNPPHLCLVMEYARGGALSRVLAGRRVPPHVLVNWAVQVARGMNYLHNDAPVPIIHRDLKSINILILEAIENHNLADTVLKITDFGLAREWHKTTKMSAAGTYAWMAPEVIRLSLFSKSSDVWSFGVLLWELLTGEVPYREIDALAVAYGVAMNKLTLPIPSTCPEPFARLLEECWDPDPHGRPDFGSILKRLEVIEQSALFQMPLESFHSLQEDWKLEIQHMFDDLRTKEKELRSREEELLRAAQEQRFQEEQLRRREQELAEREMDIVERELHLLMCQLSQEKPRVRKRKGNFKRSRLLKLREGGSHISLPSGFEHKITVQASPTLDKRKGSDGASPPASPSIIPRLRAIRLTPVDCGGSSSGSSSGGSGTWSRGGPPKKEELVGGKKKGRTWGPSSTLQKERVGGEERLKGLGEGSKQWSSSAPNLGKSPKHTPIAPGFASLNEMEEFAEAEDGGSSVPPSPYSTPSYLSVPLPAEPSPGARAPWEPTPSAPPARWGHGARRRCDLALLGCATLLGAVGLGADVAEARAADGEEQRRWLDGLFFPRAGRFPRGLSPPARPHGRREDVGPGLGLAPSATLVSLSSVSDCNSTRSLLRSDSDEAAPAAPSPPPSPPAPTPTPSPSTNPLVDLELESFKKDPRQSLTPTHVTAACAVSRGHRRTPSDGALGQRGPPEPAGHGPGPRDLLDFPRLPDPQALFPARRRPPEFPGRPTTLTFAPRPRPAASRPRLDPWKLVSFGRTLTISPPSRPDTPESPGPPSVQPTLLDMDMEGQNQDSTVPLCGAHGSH
# Chain of Mitogen-activated protein kinase 8 (P45983 whole entry): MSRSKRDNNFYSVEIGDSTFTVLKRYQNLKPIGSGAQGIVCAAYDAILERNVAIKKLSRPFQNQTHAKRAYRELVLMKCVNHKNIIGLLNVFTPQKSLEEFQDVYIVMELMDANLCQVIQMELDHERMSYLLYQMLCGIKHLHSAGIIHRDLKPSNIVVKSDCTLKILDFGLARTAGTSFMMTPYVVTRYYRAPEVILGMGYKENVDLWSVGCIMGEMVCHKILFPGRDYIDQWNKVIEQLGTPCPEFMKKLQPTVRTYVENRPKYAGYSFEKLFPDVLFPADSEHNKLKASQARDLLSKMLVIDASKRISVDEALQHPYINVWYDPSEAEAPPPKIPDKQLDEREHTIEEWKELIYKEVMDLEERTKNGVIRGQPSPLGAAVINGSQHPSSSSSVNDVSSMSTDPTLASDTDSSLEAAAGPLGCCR
# Chain of Tyrosine-protein kinase BTK (Homo sapiens) (Q06187 whole entry): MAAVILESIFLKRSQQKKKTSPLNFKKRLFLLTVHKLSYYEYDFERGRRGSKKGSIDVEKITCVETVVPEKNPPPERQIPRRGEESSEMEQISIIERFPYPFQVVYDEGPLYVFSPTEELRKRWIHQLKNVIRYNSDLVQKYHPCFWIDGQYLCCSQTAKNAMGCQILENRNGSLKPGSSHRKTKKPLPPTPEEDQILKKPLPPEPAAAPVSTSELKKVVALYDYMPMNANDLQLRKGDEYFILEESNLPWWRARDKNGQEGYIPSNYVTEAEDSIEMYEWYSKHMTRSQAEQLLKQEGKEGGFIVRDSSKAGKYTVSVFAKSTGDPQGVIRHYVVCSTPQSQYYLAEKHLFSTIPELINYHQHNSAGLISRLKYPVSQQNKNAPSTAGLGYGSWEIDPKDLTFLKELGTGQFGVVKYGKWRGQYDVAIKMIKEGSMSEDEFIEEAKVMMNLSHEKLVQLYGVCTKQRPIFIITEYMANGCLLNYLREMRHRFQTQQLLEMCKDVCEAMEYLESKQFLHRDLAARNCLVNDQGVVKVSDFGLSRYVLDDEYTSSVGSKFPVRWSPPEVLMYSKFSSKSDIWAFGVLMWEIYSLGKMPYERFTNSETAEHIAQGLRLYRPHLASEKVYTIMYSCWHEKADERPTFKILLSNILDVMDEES
smiles,measurement,setting,value
N#Cc1ccnc(Nc2cc(C3CCN(C4COC4)CC3)n(C3CCCC3)n2)c1,inhibition,[1],41.2%
same,inhibition,[2],55.4%
same,inhibition,[3],15.6%
same,inhibition,[4],4%
same,IC50,[5],534 nM
same,inhibition,[6],7.1%
same,IC50,[7],682 nM
same,inhibition,[8],inactive
same,inhibition,[9],3%
same,inhibition,[10],0.3%
same,inhibition,[11],9.2%
same,inhibition,[12],23.8%
same,IC50,[13],1010 nM
same,inhibition,[14],51.8%
same,IC50,[15],> 10000 nM
same,inhibition,[16],-1.9%
same,inhibition,[17],23.4%
same,Cmax,[18],5.9 µM
same,Activity,Mus musculus,Active
same,IC50,[19],> 5000 nM
same,inhibition,[20],32.4%
same,clearance,[21],34 mL/min/kg
same,Vd,[22],4.4 L/kg
same,inhibition,[23],4.5%
same,inhibition,[24],15.9%
same,inhibition,[25],7.3%
same,inhibition,[26],37%
same,inhibition,[27],1%
same,inhibition,[28],1.4%
